Screens deposited in PubChem BioAssay by several laboratories.
A selection: hits, their analogues and other compounds. The true share with any hit is near 2.3%.
NR2E3 ag-1: activates human photoreceptor nuclear receptor NR2E3 | Q9Y5X4 | GST-NR2E3/biotin-RetCOR TR-FRET, 1536-well | inhibition of corepressor binding, % at 4.78 µM | actives 0.12% (n = 320,000) | AID 2300;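 active = percent inhibition above the cutoff of mean plus 3 SD of all tested compounds, set per screening campaign, cut at about 20% in these data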
Target sequence (Q9Y5X4 whole entry, looked up): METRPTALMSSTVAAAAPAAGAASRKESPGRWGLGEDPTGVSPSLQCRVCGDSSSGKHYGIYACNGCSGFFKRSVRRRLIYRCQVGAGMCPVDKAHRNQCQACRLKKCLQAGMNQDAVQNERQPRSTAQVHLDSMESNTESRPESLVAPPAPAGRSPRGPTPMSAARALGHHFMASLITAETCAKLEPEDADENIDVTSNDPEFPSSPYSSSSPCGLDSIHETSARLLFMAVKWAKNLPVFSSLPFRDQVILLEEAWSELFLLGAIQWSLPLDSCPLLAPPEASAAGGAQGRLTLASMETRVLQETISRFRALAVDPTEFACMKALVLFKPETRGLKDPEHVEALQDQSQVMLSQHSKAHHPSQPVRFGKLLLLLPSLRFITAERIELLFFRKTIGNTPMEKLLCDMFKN
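system = GST-tagged NR2E3 plus biotinylated RetCOR corepressor | input = 1.35 nM GST-NR2E3 | also added = 7 nM biotin-RetCOR | schedule = 5 h incubation at 4 °C | measured by = TR-FRET with europium anti-GST and streptavidin-D2, 340 nm excitation | read-out = percent loss of FRET ratio relative to control wells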
CHT block: inhibitors of human choline transporter CHT | Q9GZV3 | CHT-expressing cells, membrane potential dye, choline response; active compounds read low | B-score at 10 µM | actives 0.86% (n = 310,000) | AID 488975;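 active = B-score over 3 SD under the library average, and starting fluorescence ratio not unusually high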;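 note: choline stimulus applied at its EC90 after an EC20 pre-addition; B-score computed on integrated fluorescence ratio after choline addition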
NR2E3 ag-2: human photoreceptor-specific nuclear receptor agonism; Q9Y5X4; CHO-S Gal4-NCOR/VP16-NR2E3 two-hybrid, luciferase; inhibition of corepressor binding, % at 3.98 µM; actives 0.35% (n = 360,000); AID 602229;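 active = inhibition above the mean of all tested compounds plus 3 SD, cut at about 70% in these data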;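 note: higher means lower luciferase signal from less NR2E3 corepressor binding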
CHT PAM: allosteric activators of human choline transporter CHT | CHT-expressing cells, membrane potential dye, choline EC20; active compounds read high; LV-AA mutant CHT in HEK293 cells | B-score at 10 µM | actives 0.49% (n = 310,000) | AID 488977;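 active = initial fluorescence not abnormally high and integrated response B-score, plate-corrected, over 3 SD above library mean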
GalR3 antag: human GalR3 antagonism; O60755; HEK293 GalR3-CNG cAMP membrane potential fluorescence; galR3 body fused to GalR1 C-terminus; inhibition, % at 3 µM; actives 0.44% (n = 360,000);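 active = inhibition above the screen-wide average plus 3 SD, cut at about 13% in these data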;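 note: forskolin and galanin both at EC90 stimulate the cells; cAMP rise reported by CNG channel membrane potential dye signal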
Target sequence (O60755 1-299 limits assumed): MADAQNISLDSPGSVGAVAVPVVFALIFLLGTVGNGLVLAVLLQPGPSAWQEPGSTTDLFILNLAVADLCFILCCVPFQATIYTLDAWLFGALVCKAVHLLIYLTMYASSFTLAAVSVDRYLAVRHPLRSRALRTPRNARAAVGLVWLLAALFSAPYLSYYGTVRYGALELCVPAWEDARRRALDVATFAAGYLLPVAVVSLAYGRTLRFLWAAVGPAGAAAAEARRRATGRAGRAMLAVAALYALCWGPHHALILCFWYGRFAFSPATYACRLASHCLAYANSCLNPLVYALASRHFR
COUP-TFII inh: NR2F2 (human) inhibition, primary screen; P24468; HEK293T NGFI-A luciferase reporter, luminescence; inhibition, % at 8.6 µM; actives 0.7% (n = 370,000);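 active = inhibition above a per-plate cutoff, mean inhibition of test wells between control levels plus 3 SD, cut at about 38% in these data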;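 note: cells cotransfected with COUP-TFII expression vector driving the NGFI-A reporter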
CHT block conf: human CHT inhibition, confirmatory screen; shares compounds with CHT block; CHT-expressing cells, choline membrane potential dye; LV-to-AA substituted CHT, HEK293 cells; CHT activity remaining % of control (active compounds read low), % at 10 µM; actives 70% (n = 2,400);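 active = choline transporter activity left, mean of duplicates at 10 µM, below buffer-only control mean minus 3 SD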;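 note: depolarization triggered by choline at its EC90 following an EC20 pre-addition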
HEK293 CHT ctr: CHT inhibitor counter-screen hit in parental HEK293 cells. shares compounds with CHT block. actives 4% (n = 2,400). membrane potential dye, choline response; active = decrease or increase beyond buffer ±3SD. membrane potential ratio readout (active if shifted either direction beyond buffer ±3SD; no single direction) at 10 µM;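 note: parental cells lack the transporter so any hit is non-specific; ratio is peak minus trough fluorescence over baseline after EC90 choline challenge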
Numbers stand for hits.

What do the screens show for `CC1=C(C)C(=O)C(CCCCC#CCCCC#CCO)=C(C)C1=O`?
NR2E3 ag-1: inactive; CHT block: inactive; NR2E3 ag-2: inactive; CHT PAM: inactive

Results for O=C(c1cc(=O)[nH]c2ccccc12)N1CCN(c2cccc(C(F)(F)F)c2)CC1 ?
NR2E3 ag-1: inactive; CHT block: inactive; NR2E3 ag-2: inactive; CHT PAM: inactive; GalR3 antag: inactive; COUP-TFII inh: inactive

What do the screens show for `CN(C)C1=NC[C@H](Cc2ccccc2)N1CCc1cccc(F)c1`?
NR2E3 ag-1: inactive; CHT block: inactive; NR2E3 ag-2: inactive; CHT PAM: inactive; GalR3 antag: inactive; COUP-TFII inh: inactive

Results for CC(Cl)C(=O)N1CCC(C(=O)NCC2COc3ccccc3O2)CC1 (stereo not given) ?
COUP-TFII inh: inactive

How did O=C(COc1ccccc1/C=C1\SC(=O)NC1=O)Nc1ccccc1 do in these assays?
NR2E3 ag-1: inactive; CHT block: -5.72; NR2E3 ag-2: inactive; CHT PAM: inactive; GalR3 antag: inactive; COUP-TFII inh: inactive; CHT block conf: 51.5%; HEK293 CHT ctr: inactive

Results for CCOC(=O)CC[C@@]1(C(=O)OCC)C[C@@H](CC(=O)N2CCCC2)C(=O)N2CCCC=C21 ?
COUP-TFII inh: inactive

Results for CCSc1nnc([C@H](Cc2ccccc2)NC(=O)OC(C)(C)C)o1 ?
NR2E3 ag-1: inactive; CHT block: -7.02; NR2E3 ag-2: inactive; CHT PAM: inactive; GalR3 antag: inactive; COUP-TFII inh: inactive; CHT block conf: inactive; HEK293 CHT ctr: inactive

Results for COc1ccc(S[C@]2(C(=O)N3CCN(c4ncccn4)CC3)CC(=O)N(C(=O)Nc3ccc(C)c(Cl)c3)[C@@H]2c2ccc(OC)cc2)cc1 ?
COUP-TFII inh: inactive

How did COC(=O)[C@]12C[C@H](CC(=O)NCC34CC5CC(CC(C5)C3)C4)C(=O)N(CCc3ccc(OC)c(OC)c3)C1=C[C@H](C(C)(C)C)O[C@@H]2C do in these assays?
COUP-TFII inh: inactive

What do the screens show for `C=CCn1c(SCC(=O)NC(=O)NC2CCCC2)nnc1C1CCCCC1`?
NR2E3 ag-1: inactive; CHT block: -4.99; NR2E3 ag-2: inactive; CHT PAM: inactive; GalR3 antag: inactive; COUP-TFII inh: inactive; CHT block conf: 68.2%; HEK293 CHT ctr: inactive

How did Cc1cccc(NC(=O)c2ccccc2O)c1C do in these assays?
NR2E3 ag-1: inactive; CHT block: -6.36; NR2E3 ag-2: inactive; CHT PAM: inactive; GalR3 antag: inactive; COUP-TFII inh: inactive; CHT block conf: 68.8%; HEK293 CHT ctr: inactive

Results for CCOC(=O)CSc1nnc(CNc2ccccc2Cl)n1-c1ccccc1 ?
NR2E3 ag-1: inactive; CHT block: -5.3; NR2E3 ag-2: inactive; CHT PAM: inactive; GalR3 antag: inactive; COUP-TFII inh: inactive; CHT block conf: inactive; HEK293 CHT ctr: inactive

Results for CCCc1cc(=O)oc2cc(C)cc(OCC(=O)NCCCN3CCOCC3)c12 ?
NR2E3 ag-1: inactive; CHT block: inactive; NR2E3 ag-2: inactive; CHT PAM: inactive; GalR3 antag: inactive; COUP-TFII inh: inactive

Results for Cc1ccc2[nH]c(C(=O)O)c(NC(=O)[C@@H]3C[C@@H]3c3ccccc3)c2c1 ?
NR2E3 ag-1: inactive; CHT block: -5.03; NR2E3 ag-2: inactive; CHT PAM: inactive; GalR3 antag: inactive; COUP-TFII inh: inactive; CHT block conf: inactive; HEK293 CHT ctr: inactive

Results for CC1CCCN(S(=O)(=O)c2ccc3c(c2)n(C)c(=O)c(=O)n3C)C1 (stereo not given) ?
NR2E3 ag-1: inactive; CHT block: inactive; NR2E3 ag-2: inactive; CHT PAM: inactive; GalR3 antag: inactive; COUP-TFII inh: inactive

What do the screens show for `O=C(NC1CCCC1)c1sc(=S)n2c1[nH]c(=O)c1ccccc12`?
NR2E3 ag-1: inactive; CHT block: -5; NR2E3 ag-2: inactive; CHT PAM: inactive; GalR3 antag: inactive; COUP-TFII inh: inactive; CHT block conf: inactive; HEK293 CHT ctr: inactive

How did Cc1cccc(NC(=O)c2cccc([N+](=O)[O-])c2O)c1C do in these assays?
NR2E3 ag-2: inactive; GalR3 antag: inactive; COUP-TFII inh: inactive

What do the screens show for `Cc1cc(C)cc(NC(=O)CCc2c(C)nn(-c3ccc(N4CCCCC4)nn3)c2C)c1`?
NR2E3 ag-1: inactive; CHT block: inactive; NR2E3 ag-2: inactive; CHT PAM: inactive; GalR3 antag: inactive; COUP-TFII inh: inactive; CHT block conf: inactive; HEK293 CHT ctr: inactive

What do the screens show for `Clc1ccc(-c2nnc3n2N=C(c2ccc(-c4ccccc4)cc2)CS3)cc1`?
COUP-TFII inh: inactive

Results for CCOC(=O)c1[nH]c(C)c(C(=O)N2CCc3ccccc32)c1C ?
NR2E3 ag-1: inactive; CHT block: -6; NR2E3 ag-2: inactive; CHT PAM: inactive; GalR3 antag: inactive; COUP-TFII inh: inactive; CHT block conf: inactive; HEK293 CHT ctr: 2.4

Results for O=C(NCc1cccc(C(F)(F)F)c1)c1cc(Cl)ccc1Cl ?
NR2E3 ag-1: inactive; CHT block: -5.78; NR2E3 ag-2: inactive; CHT PAM: inactive; GalR3 antag: inactive; COUP-TFII inh: inactive; CHT block conf: inactive; HEK293 CHT ctr: inactive

How did CCOC(=O)C1CCN(C(=O)COc2cc(C)c(Br)cc2C)CC1 do in these assays?
NR2E3 ag-1: inactive; CHT block: -6.47; NR2E3 ag-2: inactive; CHT PAM: inactive; GalR3 antag: inactive; COUP-TFII inh: inactive; CHT block conf: inactive; HEK293 CHT ctr: inactive

How did Cc1ccc(-n2ncc3c(SCc4cccc(C)c4)ncnc32)cc1 do in these assays?
NR2E3 ag-1: inactive; CHT block: inactive; NR2E3 ag-2: inactive; CHT PAM: inactive; GalR3 antag: inactive; COUP-TFII inh: inactive

What do the screens show for `CCN(CC)CCCn1c2c(c(SCC(=O)N3CCc4ccccc43)nc1=O)CCC2`?
NR2E3 ag-1: inactive; CHT block: -7.95; NR2E3 ag-2: inactive; CHT PAM: inactive; GalR3 antag: inactive; COUP-TFII inh: inactive; CHT block conf: 42.4%; HEK293 CHT ctr: inactive

How did S=C(Nc1ccc(Cc2ccncc2)cc1)Nc1cccc(Cl)c1 do in these assays?
NR2E3 ag-1: inactive; CHT block: -6.6; NR2E3 ag-2: inactive; CHT PAM: inactive; GalR3 antag: inactive; COUP-TFII inh: inactive; CHT block conf: inactive; HEK293 CHT ctr: inactive

How did C[C@H]1[C@@H](N(C)CC2CCCCC2)CC[C@@]23CCCN2C(=O)CCC[C@@H]13 do in these assays?
COUP-TFII inh: inactive
